According to ChEMBL document CHEMBL1155222, “Synthesis and anticancer activity of N-bis(trifluoromethyl)alkyl-N'-thiazolyl and N-bis(trifluoromethyl)alkyl-N'-benzothiazolyl ureas” (2009):
Each block holds one compound with its values, some of them ahead of it.

Key:
Type in all cases: functional
[1] = system: SK-MEL-28; experiment: Anticancer activity against human SK-MEL-28 cells after 48 hrs by sulforhodamine B assay; settings: SK-MEL-28, 48 h
Summary of the method: (§1)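 NCI 60-cell-line screen. Cells grown in RPMI 1640 with 5% FBS and 2 mM L-glutamine, plated at 5000–40,000 cells/well, and preincubated 24 h at 37 °C under 5% CO2. Compounds were taken from DMSO stocks and tested at five final concentrations, 10^-4 to 10^-8 M, for 48 h. Cells were TCA-fixed, stained with 0.4% SRB, and read at 515 nm. GI50, TGI and LC50 were derived as log molar values.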

[2] = system: HCC 2998; experiment: Anticancer activity against human HCC2998 cells after 48 hrs by sulforhodamine B assay; settings: HCC 2998, 48 h; summary of the method: as §1
[3] = system: MDA-MB-231; experiment: Anticancer activity against human MDA-MB-231 cells after 48 hrs by sulforhodamine B assay; settings: MDA-MB-231, 48 h; summary of the method: as §1
[4] = system: MDA-MB-435; experiment: Anticancer activity against human MDA-MB-435 cells after 48 hrs by sulforhodamine B assay; settings: MDA-MB-435, 48 h; summary of the method: as §1
[5] = system: NCI-H322M; experiment: Anticancer activity against human NCI-H322M cells after 48 hrs by sulforhodamine B assay; summary of the method: as §1
[6] = system: OVCAR-8; experiment: Anticancer activity against human OVCAR8 cells after 48 hrs by sulforhodamine B assay; settings: OVCAR-8, 48 h; summary of the method: as §1
[7] = system: OVCAR-4; experiment: Anticancer activity against human OVCAR4 cells after 48 hrs by sulforhodamine B assay; settings: OVCAR-4, 48 h; summary of the method: as §1
[8] = system: ACHN; experiment: Anticancer activity against human ACHN cells after 48 hrs by sulforhodamine B assay; summary of the method: as §1
[9] = system: SR; experiment: Anticancer activity against human SR cells after 48 hrs by sulforhodamine B assay
Summary of the method: (§2)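 NCI 60-cell-line panel; cells grown in RPMI 1640 with 5% FBS and 2 mM L-glutamine, plated at 5000–40,000 cells/well and preincubated 24 h at 37 °C, 5% CO2. Compounds came from DMSO stocks diluted in medium with gentamicin and were tested at five final concentrations, 10^-4 to 10^-8 M, for 48 h. Cells were fixed with TCA, stained with SRB and read at 515 nm. GI50, TGI and LC50 were derived as log molar values.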

[10] = system: A498; experiment: Anticancer activity against human A498 cells after 48 hrs by sulforhodamine B assay; settings: A498, 48 h; summary of the method: as §1
[11] = system: SNB-19; experiment: Anticancer activity against human SNB19 cells after 48 hrs by sulforhodamine B assay; settings: SNB-19, 48 h; summary of the method: as §2
[12] = system: U-251; experiment: Anticancer activity against human U251 cells after 48 hrs by sulforhodamine B assay; settings: U-251, 48 h; summary of the method: as §2
[13] = system: HOP-92; experiment: Anticancer activity against human HOP92 cells after 48 hrs by sulforhodamine B assay; settings: HOP-92, 48 h; summary of the method: as §1
[14] = system: SK-OV-3; experiment: Anticancer activity against human SKOV3 cells after 48 hrs by sulforhodamine B assay; settings: SK-OV-3, 48 h; summary of the method: as §1
[15] = system: M14; experiment: Anticancer activity against human M14 cells after 48 hrs by sulforhodamine B assay; settings: M14, 48 h; summary of the method: as §1
[16] = system: SK-MEL-5; experiment: Anticancer activity against human SK-MEL-5 cells after 48 hrs by sulforhodamine B assay; settings: SK-MEL-5, 48 h; summary of the method: as §1
[17] = system: SF-295; experiment: Anticancer activity against human SF295 cells after 48 hrs by sulforhodamine B assay; settings: SF-295, 48 h; summary of the method: as §1
[18] = system: OVCAR-5; experiment: Anticancer activity against human OVCAR5 cells after 48 hrs by sulforhodamine B assay; settings: OVCAR-5, 48 h; summary of the method: as §1
[19] = system: HT-29; experiment: Anticancer activity against human HT-29 cells after 48 hrs by sulforhodamine B assay; settings: HT-29, 48 h; summary of the method: as §1
[20] = system: T47D; experiment: Anticancer activity against human T47D cells after 48 hrs by sulforhodamine B assay; summary of the method: as §2
[21] = system: MDA-N; experiment: Anticancer activity against human MDA-N cells after 48 hrs by sulforhodamine B assay; summary of the method: as §1
[22] = system: HCT-116; experiment: Anticancer activity against human HCT116 cells after 48 hrs by sulforhodamine B assay; settings: HCT-116, 48 h; summary of the method: as §1
[23] = system: SK-MEL-2; experiment: Anticancer activity against human SK-MEL-2 cells after 48 hrs by sulforhodamine B assay; settings: SK-MEL-2, 48 h; summary of the method: as §1
[24] = system: HCT-15; experiment: Anticancer activity against human HCT15 cells after 48 hrs by sulforhodamine B assay; settings: HCT-15, 48 h; summary of the method: as §1
[25] = system: NCI-H226; experiment: Anticancer activity against human NCI-H226 cells after 48 hrs by sulforhodamine B assay; settings: NCI-H226, 48 h; summary of the method: as §1
[26] = system: OVCAR-3; experiment: Anticancer activity against human OVCAR-3 cells after 48 hrs by sulforhodamine B assay; settings: OVCAR-3, 48 h; summary of the method: as §1
[27] = system: IGROV-1; experiment: Anticancer activity against human IGROV1 cells after 48 hrs by sulforhodamine B assay; settings: IGROV-1, 48 h; summary of the method: as §1
[28] = system: SNB-75; experiment: Anticancer activity against human SNB75 cells after 48 hrs by sulforhodamine B assay; settings: SNB-75, 48 h; summary of the method: as §2
[29] = system: UO-31; experiment: Anticancer activity against human UO31 cells after 48 hrs by sulforhodamine B assay; settings: UO-31, 48 h; summary of the method: as §2
[30] = system: SF-539; experiment: Anticancer activity against human SF539 cells after 48 hrs by sulforhodamine B assay; settings: SF-539, 48 h; summary of the method: as §1
[31] = system: MCF7; experiment: Anticancer activity against human MCF7 cells after 48 hrs by sulforhodamine B assay; settings: MCF7, 48 h; summary of the method: as §1
[32] = system: Malme-3M; experiment: Anticancer activity against human MALME-3M cells after 48 hrs by sulforhodamine B assay; summary of the method: as §1
[33] = system: PC-3; experiment: Anticancer activity against human PC3 cells after 48 hrs by sulforhodamine B assay; settings: PC-3, 48 h; summary of the method: as §1
[34] = system: NCI/ADR-RES; experiment: Anticancer activity against human NCI/ADR-RES cells after 48 hrs by sulforhodamine B assay; summary of the method: as §1
[35] = system: RXF 393; experiment: Anticancer activity against human RXF393 cells after 48 hrs by sulforhodamine B assay; settings: RXF 393, 48 h; summary of the method: as §1
[36] = system: SN12C; experiment: Anticancer activity against human SN12C cells after 48 hrs by sulforhodamine B assay; summary of the method: as §2
[37] = system: MOLT-4; experiment: Anticancer activity against human MOLT4 cells after 48 hrs by sulforhodamine B assay; settings: MOLT-4, 48 h; summary of the method: as §1
[38] = system: CAKI-1; experiment: Anticancer activity against human Caki1 cells after 48 hrs by sulforhodamine B assay; settings: CAKI-1, 48 h; summary of the method: as §1
[39] = system: EKVX; experiment: Anticancer activity against human EKVX cells after 48 hrs by sulforhodamine B assay; summary of the method: as §1
[40] = system: UACC-62; experiment: Anticancer activity against human UACC62 cells after 48 hrs by sulforhodamine B assay; settings: UACC-62, 48 h; summary of the method: as §2
[41] = system: KM12; experiment: Anticancer activity against human KM12 cells after 48 hrs by sulforhodamine B assay; settings: KM12, 48 h; summary of the method: as §1
[42] = system: DU-145; experiment: Anticancer activity against human DU145 cells after 48 hrs by sulforhodamine B assay; settings: DU-145, 48 h; summary of the method: as §1
[43] = system: 786-0; experiment: Anticancer activity against human 786-0 cells after 48 hrs by sulforhodamine B assay; settings: 786-0, 48 h; summary of the method: as §1
[44] = system: CCRF-CEM; experiment: Anticancer activity against human CCRF-CEM cells after 48 hrs by sulforhodamine B assay; summary of the method: as §1

SMILES: O=C(Nc1nc2ccccc2s1)NC(C(F)(F)F)C(F)(F)F
GI50 [1]: 35.5 µM | GI50 [2]: 20 µM | GI50 [3]: 22.4 µM | GI50 [4]: 31.6 µM | GI50 [5]: 18.2 µM | GI50 [6]: 33.9 µM | GI50 [7]: 28.8 µM | GI50 [8]: 28.2 µM | GI50 [9]: 25.7 µM | GI50 [10]: 20 µM | GI50 [11]: 35.5 µM | GI50 [12]: 24.5 µM | GI50 [13]: 33.9 µM | GI50 [14]: 30.9 µM | GI50 [15]: 19.1 µM | GI50 [16]: 15.5 µM | GI50 [17]: 23.4 µM | GI50 [18]: 27.5 µM | GI50 [19]: 19.5 µM | GI50 [20]: 17 µM | GI50 [21]: 23.4 µM | GI50 [22]: 16.6 µM | GI50 [23]: 22.9 µM | GI50 [24]: 25.7 µM | GI50 [25]: 25.7 µM | GI50 [26]: 18.2 µM | GI50 [27]: 38 µM | GI50 [28]: 17 µM | GI50 [29]: 3.24 µM | GI50 [30]: 26.9 µM | GI50 [31]: 28.2 µM | GI50 [32]: 20.4 µM | GI50 [33]: 25.1 µM | GI50 [34]: 27.5 µM | GI50 [35]: 28.2 µM | GI50 [36]: 14.1 µM | GI50 [37]: 29.5 µM | GI50 [38]: 28.8 µM | GI50 [39]: 20.9 µM | GI50 [40]: 24.5 µM | GI50 [41]: 29.5 µM | GI50 [42]: 30.2 µM | GI50 [43]: 28.8 µM | GI50 [44]: 33.1 µM

GI50 [1]: 17.8 µM | GI50 [2]: 19.1 µM | GI50 [3]: 16.2 µM | GI50 [4]: 20 µM | GI50 [5]: 25.7 µM | GI50 [6]: 18.2 µM | GI50 [7]: 18.6 µM | GI50 [8]: 18.2 µM | GI50 [12]: 17.4 µM | GI50 [14]: 17.8 µM | GI50 [16]: 17.8 µM | GI50 [18]: 19.5 µM | GI50 [19]: 19.5 µM | GI50 [20]: 15.5 µM | GI50 [22]: 18.2 µM | GI50 [23]: 15.8 µM | GI50 [24]: 17.8 µM | GI50 [25]: 15.8 µM | GI50 [26]: 16.6 µM | GI50 [31]: 15.8 µM | GI50 [33]: 18.2 µM | GI50 [37]: 29.5 µM | GI50 [42]: 18.6 µM | GI50 [43]: 20 µM | GI50 [44]: 23.4 µM
SMILES: CCC(NC(=O)Nc1nc2ccccc2s1)(C(F)(F)F)C(F)(F)F
GI50 [9]: 17 µM | GI50 [10]: 13.5 µM | GI50 [11]: 20.9 µM | GI50 [13]: 19.1 µM | GI50 [15]: 18.6 µM | GI50 [17]: 17 µM | GI50 [21]: 18.6 µM | GI50 [27]: 17 µM | GI50 [28]: 1.45 µM | GI50 [29]: 4.68 µM | GI50 [30]: 18.2 µM | GI50 [32]: 15.5 µM | GI50 [34]: 19.5 µM | GI50 [35]: 17.4 µM | GI50 [36]: 16.2 µM | GI50 [38]: 19.1 µM | GI50 [39]: 17 µM | GI50 [40]: 15.5 µM | GI50 [41]: 20.4 µM
